The values that follow come from ChEMBL document CHEMBL4257553, “Novel organophosphorus aminopyrimidines as unique structural DNA-targeting membrane active inhibitors towards drug-resistant methicillin-resistant Staphylococcus aureus” (Medchemcomm, 2018).

Molecules are shown by their SMILES. In brackets after ≈: the same amount, converted by molar mass.

Common to all, as to format: functional
Assay [1] relates to Escherichia coli. In words: Antibacterial activity against Escherichia coli after 24 hrs by microbroth dilution method. A digest of the protocol:
(§1)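 Tested by CLSI-standard broth microdilution against a panel of eleven bacterial strains, Gram-positive and Gram-negative, including MRSA.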
On the technique in general: Dilution methods test growth across graded concentrations, often in twofold steps.

Assay [2] concerns Escherichia coli. Nature of the assay: Antibacterial activity against Escherichia coli ATCC 25922 after 24 hrs by microbroth dilution method. As to conditions: ATCC 25922, 24 h. A digest of the protocol:
as §1

Assay [3] relates to Staphylococcus aureus. In words: Antibacterial activity against Staphylococcus aureus after 24 hrs by microbroth dilution method. A digest of the protocol: as §1
For assay [4], the system named is Enterococcus faecalis. In words: Antibacterial activity against Enterococcus faecalis after 24 hrs by microbroth dilution method. A digest of the protocol:
as §1

The test system of assay [5] is Pseudomonas aeruginosa. Nature of the assay: Antibacterial activity against Pseudomonas aeruginosa ATCC 27853 after 24 hrs by microbroth dilution method. The conditions noted are these: ATCC 27853, 24 h. A digest of the protocol: as §1
Assay [6] relates to Aspergillus fumigatus. In words: Potency index, ratio of fluconazole MIC to compound MIC for antifungal activity against Aspergillus fumigatus.
The test system of assay [7] is Aspergillus fumigatus. In words: Antifungal activity against Aspergillus fumigatus after 24 hrs by microbroth dilution method.
Assay [8] has as its system Acinetobacter baumannii. Nature of the assay: Antibacterial activity against Acinetobacter baumannii after 24 hrs by microbroth dilution method. A digest of the protocol:
as §1

In assay [9] the test system is Pseudomonas aeruginosa. Nature of the assay: Antibacterial activity against Pseudomonas aeruginosa after 24 hrs by microbroth dilution method. An outline of the steps:
as §1

The subject of assay [10] is Klebsiella pneumoniae. Nature of the assay: Antibacterial activity against Klebsiella pneumoniae after 24 hrs by microbroth dilution method. A digest of the protocol:
as §1

The subject of assay [11] is Staphylococcus aureus. In words: Antibacterial activity against Staphylococcus aureus ATCC 25923 after 24 hrs by microbroth dilution method. The conditions noted are these: ATCC 25923, 24 h. An outline of the steps: as §1
Assay [12] concerns Staphylococcus aureus. Nature of the assay: Antibacterial activity against methicillin resistant Staphylococcus aureus after 24 hrs by microbroth dilution method. A digest of the protocol: as §1
The subject of assay [13] is Staphylococcus aureus. Nature of the assay: Antibacterial activity against Staphylococcus aureus ATCC 29213 after 24 hrs by microbroth dilution method. As to conditions: ATCC 29213, 24 h. An outline of the steps: as §1

By MIC is commonly meant the lowest concentration found to suppress growth. A high value points to weaker potency. Regarding `CCOP(=O)(OCC)C(Nc1ncccn1)c1ccc(OC)cc1` (configuration not stated), the MIC is 256 µg/mL (≈ 729 µM) in assay [1]; 256 µg/mL (≈ 729 µM) in assay [2]; 256 µg/mL (≈ 729 µM) in assay [3]; 64 µg/mL (≈ 182 µM) in assay [4]; 4 µg/mL (≈ 11.4 µM) in assay [5]; over 16 µg/mL in assay [7]. Moreover, the MIC came to 128 µg/mL (≈ 364 µM) in [8]; 128 µg/mL (≈ 364 µM) in [9]; 256 µg/mL (≈ 729 µM) in [10]; 64 µg/mL (≈ 182 µM) in [11]; 256 µg/mL (≈ 729 µM) in assay [12]; 256 µg/mL (≈ 729 µM) in [13]. The Ratio in assay [6] is on record as 16.

`CCOP(=O)(OCC)C(Nc1ncccn1)c1ccc2c(c1)c1cc(C=O)ccc1n2CC` (configuration not stated): the MIC is 512 µg/mL (≈ 1100 µM) in [1]; 256 µg/mL (≈ 549 µM) in assay [2]; 256 µg/mL (≈ 549 µM) in assay [3]; 16 µg/mL (≈ 34.3 µM) in [4]; 256 µg/mL (≈ 549 µM) in [5]; over 16 µg/mL in [7]. Also, the MIC in assay [8] is 128 µg/mL (≈ 274 µM); in [9] it was 256 µg/mL (≈ 549 µM); in [10], 256 µg/mL (≈ 549 µM); in assay [11], 256 µg/mL (≈ 549 µM); in assay [12] it was 128 µg/mL (≈ 274 µM); in [13], 256 µg/mL (≈ 549 µM). The Ratio in assay [6] is reported as 16.

Take `CCOP(=O)(OCC)C(Nc1ncccn1)c1cn(CC)c2ccccc12` (configuration not stated): the MIC in assay [1] was 256 µg/mL (≈ 659 µM); in assay [2], 256 µg/mL (≈ 659 µM); in assay [3] it was 64 µg/mL (≈ 165 µM); in assay [4], 128 µg/mL (≈ 330 µM); in assay [5] it was 128 µg/mL (≈ 330 µM); in assay [7] it was over 16 µg/mL. The minimum inhibitory concentration (MIC) in [8] amounted to 64 µg/mL (≈ 165 µM); in [9], 256 µg/mL (≈ 659 µM); in assay [10], 64 µg/mL (≈ 165 µM); in assay [11], 64 µg/mL (≈ 165 µM); in assay [12], 4 µg/mL (≈ 10.3 µM); in [13] it was 256 µg/mL (≈ 659 µM). For the same compound, the Ratio in [6] is 16.

Regarding `CCOP(=O)(OCC)C(Nc1ncccn1)c1ccc([N+](=O)[O-])cc1` (configuration not stated), the MIC in [1] was 256 µg/mL (≈ 699 µM); in assay [2] it was 128 µg/mL (≈ 349 µM); in assay [3], 256 µg/mL (≈ 699 µM); in assay [4], 32 µg/mL (≈ 87.4 µM); in assay [5], 16 µg/mL (≈ 43.7 µM); in assay [7], over 16 µg/mL. The MIC was 128 µg/mL (≈ 349 µM) in [8]; 256 µg/mL (≈ 699 µM) in assay [9]; 256 µg/mL (≈ 699 µM) in assay [10]; 8 µg/mL (≈ 21.8 µM) in assay [11]; 128 µg/mL (≈ 349 µM) in assay [12]; 256 µg/mL (≈ 699 µM) in [13]. Also, the Ratio in assay [6] is reported as 16.

For `CCCCc1nc(Cl)c(C(Nc2ncccn2)P(=O)(OCC)OCC)n1CC` (configuration not stated), the minimum inhibitory concentration (MIC) in assay [1] is 256 µg/mL (≈ 596 µM); in assay [2], 256 µg/mL (≈ 596 µM); in assay [3] it was 512 µg/mL (≈ 1190 µM); in assay [4], 64 µg/mL (≈ 149 µM); in assay [5] it was 256 µg/mL (≈ 596 µM); in [7], over 16 µg/mL. The MIC in assay [8] was 256 µg/mL (≈ 596 µM); in [9] it was 256 µg/mL (≈ 596 µM); in assay [10], 128 µg/mL (≈ 298 µM); in [11], 128 µg/mL (≈ 298 µM); in assay [12], 256 µg/mL (≈ 596 µM); in assay [13], 256 µg/mL (≈ 596 µM). In [6], the Ratio was found to be 16.

In the case of `CCOP(=O)(OCC)C(Nc1ncccn1)c1ccccc1Cl` (configuration not stated), the minimal inhibitory concentration (MIC) in [1] was 256 µg/mL (≈ 720 µM); in assay [2], 64 µg/mL (≈ 180 µM); in assay [3], 128 µg/mL (≈ 360 µM); in [4], 128 µg/mL (≈ 360 µM); in assay [5] it was 128 µg/mL (≈ 360 µM); in [7] it was over 16 µg/mL. Besides, the MIC stood at 128 µg/mL (≈ 360 µM) in assay [8]; 128 µg/mL (≈ 360 µM) in assay [9]; 32 µg/mL (≈ 89.9 µM) in [10]; 128 µg/mL (≈ 360 µM) in assay [11]; 8 µg/mL (≈ 22.5 µM) in [12]; 128 µg/mL (≈ 360 µM) in assay [13]. Further, in [6], the Ratio is given as 16.

With `CCOP(=O)(OCC)C(Nc1ncccn1)c1ccc2oc(=O)ccc2c1` (configuration not stated), the MIC was 512 µg/mL (≈ 1320 µM) in assay [1]; 256 µg/mL (≈ 658 µM) in assay [2]; 128 µg/mL (≈ 329 µM) in [3]; 512 µg/mL (≈ 1320 µM) in assay [4]; 512 µg/mL (≈ 1320 µM) in assay [5]; over 16 µg/mL in assay [7]. Moreover, the minimum inhibitory concentration (MIC) turned out to be 64 µg/mL (≈ 164 µM) in assay [8]; 64 µg/mL (≈ 164 µM) in [9]; 512 µg/mL (≈ 1320 µM) in assay [10]; 64 µg/mL (≈ 164 µM) in assay [11]; 256 µg/mL (≈ 658 µM) in [12]; 128 µg/mL (≈ 329 µM) in assay [13]. In assay [6], the Ratio is given as 16.

For `CCOP(=O)(OCC)C(Nc1ncccn1)c1ccc(F)cc1` (configuration not stated), the MIC is 256 µg/mL (≈ 754 µM) in assay [1]; 256 µg/mL (≈ 754 µM) in assay [2]; 256 µg/mL (≈ 754 µM) in assay [3]; 64 µg/mL (≈ 189 µM) in [4]; 64 µg/mL (≈ 189 µM) in assay [5]; over 16 µg/mL in assay [7]. Further, the MIC in assay [8] came out at 128 µg/mL (≈ 377 µM); in [9], 128 µg/mL (≈ 377 µM); in assay [10], 128 µg/mL (≈ 377 µM); in [11], 64 µg/mL (≈ 189 µM); in assay [12] it was 256 µg/mL (≈ 754 µM); in assay [13], 256 µg/mL (≈ 754 µM). In [6], the Ratio is 16.

As to `Cc1ccc(C(Nc2ncccn2)P(=O)(O)O)cc1` (configuration not stated), the minimum inhibitory concentration (MIC) in assay [1] was 128 µg/mL (≈ 458 µM); in [2], 256 µg/mL (≈ 917 µM); in [3] it was 256 µg/mL (≈ 917 µM); in [4], 256 µg/mL (≈ 917 µM); in assay [5], 256 µg/mL (≈ 917 µM); in assay [7], over 16 µg/mL. In addition, the MIC came out at 256 µg/mL (≈ 917 µM) in assay [8]; 128 µg/mL (≈ 458 µM) in assay [9]; 128 µg/mL (≈ 458 µM) in assay [10]; 128 µg/mL (≈ 458 µM) in assay [11]; 256 µg/mL (≈ 917 µM) in assay [12]; 256 µg/mL (≈ 917 µM) in assay [13]. In addition, the Ratio in [6] came to 16.
